# Results taken from ChEMBL document CHEMBL1150651, “Cholestane glycosides from the bulbs of Ornithogalum thyrsoides and their cytotoxic activity against HL-60 leukemia cells” (J Nat Prod, 2002).
# System: HL-60
# Assay: Cytotoxicity against human HL60 cells after 72 hrs by MTT assay
# Type: functional, cell-based
# Conditions: HL-60, 72 h
# Summary of the method: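 HL-60 cells (JCRB 0085) grown in RPMI 1640 with heat-inactivated 10% FBS, L-glutamine, penicillin and streptomycin. Seeded at 4 × 10^4 cells/mL and preincubated 24 h at 37 °C in 5% CO2. Sample added in EtOH-H2O (1:1) at final 0.00001-10 µg/mL; vehicle in control wells. After 72 h, MTT (5 mg/mL in PBS) added for 4 h. Formazan dissolved in DMSO, absorbance read at 550 nm.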
row,SMILES,IC50 [µg/mL]
1,COc1cc(C(=O)O[C@H]2[C@H](O[C@@H]3[C@@H](OC(C)=O)[C@H](O[C@H]4C[C@H]5[C@@H]6CC=C7C[C@@H](O[C@@H]8O[C@H](CO[C@@H]9O[C@H](CO)[C@@H](O)[C@H](O)[C@H]9O)[C@@H](O)[C@H](O)[C@H]8O)CC[C@]7(C)[C@H]6CC[C@]5(C)[C@@]4(O)[C@H](C)C(=O)CCC(C)C)OC[C@@H]3O)OC[C@@H](O)[C@@H]2O)cc(OC)c1OC,0.7
2,CC(C)CCC(=O)[C@@H](C)[C@@]1(O)[C@@H](O[C@@H]2OC[C@H](O)[C@H](O)[C@H]2O)C[C@H]2[C@@H]3CC=C4C[C@@H](O[C@@H]5O[C@H](CO)[C@@H](O)[C@H](O)[C@H]5O)CC[C@]4(C)[C@H]3CC[C@@]21C,0.12
3,COc1ccc(C(=O)O[C@H]2[C@H](O[C@@H]3[C@@H](OC(C)=O)[C@H](O[C@H]4C[C@H]5[C@@H]6CC=C7C[C@@H](O[C@@H]8O[C@H](CO)[C@@H](O)[C@H](O)[C@H]8O)CC[C@]7(C)[C@H]6CC[C@]5(C)[C@@]4(O)[C@H](C)C(=O)CCC(C)C)OC[C@@H]3O)OC[C@@H](O)[C@@H]2O)cc1OC,0.00013
4,CC(=O)O[C@H]1[C@H](O[C@H]2C[C@H]3[C@@H]4CC=C5C[C@@H](O[C@@H]6O[C@H](CO)[C@@H](O)[C@H](O)[C@H]6O)CC[C@]5(C)[C@H]4CC[C@]3(C)[C@@]2(O)[C@H](C)C(=O)CCC(C)C)OC[C@H](O)[C@@H]1O[C@@H]1OC[C@@H](O)[C@H](O)[C@H]1O,0.013
5,COc1cc(C(=O)O[C@H]2[C@H](O[C@@H]3[C@@H](OC(C)=O)[C@H](O[C@H]4C[C@H]5[C@@H]6CC=C7C[C@@H](O[C@@H]8O[C@H](CO)[C@@H](O)[C@H](O)[C@H]8O)CC[C@]7(C)[C@H]6CC[C@]5(C)[C@@]4(O)[C@H](C)C(=O)CCC(C)C)OC[C@@H]3O)OC[C@@H](O)[C@@H]2O)cc(OC)c1OC,0.00016
6,COc1ccc(C(=O)O[C@H]2[C@H](O[C@@H]3[C@@H](OC(C)=O)[C@H](O[C@H]4C[C@H]5[C@@H]6CC=C7C[C@@H](O[C@@H]8O[C@H](CO[C@@H]9O[C@H](CO)[C@@H](O)[C@H](O)[C@H]9O)[C@@H](O)[C@H](O)[C@H]8O)CC[C@]7(C)[C@H]6CC[C@]5(C)[C@@]4(O)[C@H](C)C(=O)CCC(C)C)OC[C@@H]3O)OC[C@@H](O)[C@@H]2O)cc1OC,0.81
7,CC(=O)O[C@H]1[C@H](O[C@H]2C[C@H]3[C@@H]4CC=C5C[C@@H](O[C@@H]6O[C@H](CO[C@@H]7O[C@H](CO)[C@@H](O)[C@H](O)[C@H]7O)[C@@H](O)[C@H](O)[C@H]6O)CC[C@]5(C)[C@H]4CC[C@]3(C)[C@@]2(O)[C@H](C)C(=O)CCC(C)C)OC[C@H](O)[C@@H]1O[C@@H]1OC[C@@H](O)[C@H](O)[C@H]1O,> 10
